Common to all, as to assay type: biochemical
The target of assay [1] is T1, UGT1A6 (Homo sapiens, UniProt P19224).
T1 sequence (P19224 27-532): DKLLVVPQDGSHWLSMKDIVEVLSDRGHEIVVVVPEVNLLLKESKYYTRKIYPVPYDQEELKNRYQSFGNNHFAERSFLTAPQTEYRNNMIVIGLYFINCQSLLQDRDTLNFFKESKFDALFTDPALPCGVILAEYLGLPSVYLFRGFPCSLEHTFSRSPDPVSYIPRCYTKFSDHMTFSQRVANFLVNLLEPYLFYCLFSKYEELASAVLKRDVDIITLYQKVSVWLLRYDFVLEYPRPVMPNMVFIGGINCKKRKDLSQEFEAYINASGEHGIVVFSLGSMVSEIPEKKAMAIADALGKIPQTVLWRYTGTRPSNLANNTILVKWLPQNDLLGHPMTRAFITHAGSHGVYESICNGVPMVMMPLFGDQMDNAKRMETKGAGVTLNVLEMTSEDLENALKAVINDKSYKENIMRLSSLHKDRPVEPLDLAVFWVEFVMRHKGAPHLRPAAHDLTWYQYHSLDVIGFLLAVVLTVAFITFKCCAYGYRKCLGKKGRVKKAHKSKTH
As to the kind of experiment: 4-MU glucuronidation, UPLC-UV, dose response. The method, boiled down:
(§1)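 Recombinant human UGT isoform expressed in baculovirus-infected insect cells. Test compound at 0, 0.5, 1, 5, 10, 20, 40, 60, 80 and 100 µM, with no-compound controls. After 5 min preincubation at 37 °C, 5 mM UDPGA was added to start the reaction. Reactions were stopped at 30–120 min with acetonitrile containing 7-hydroxycoumarin internal standard. 4-MU glucuronide was measured by C18 UPLC with UV at 316 nm as the peak-area ratio to internal standard. Two independent experiments in duplicate.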

In assay [2] the target is T1, UGT1A6. As to the kind of experiment: 4-MU glucuronidation, UPLC-UV, Lineweaver-Burk slope replot. The method, boiled down: (§2)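 Recombinant human UGT isoform expressed in insect cells. 4-MU was varied, with or without test compound at levels giving 20%, 40%, 60% and 80% inhibition. After 5 min at 37 °C, 5 mM UDPGA was added; reactions ran 30–120 min. Glucuronide was quantified by UPLC-UV at 316 nm against a 7-hydroxycoumarin internal standard, with points as duplicate means. Inhibition type came from Lineweaver-Burk plots, and Ki from a replot of slopes against inhibitor concentration.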

Assay [3] concerns the target T2, UGT1A9 (Homo sapiens, UniProt O60656).
T2 sequence (O60656 26-530): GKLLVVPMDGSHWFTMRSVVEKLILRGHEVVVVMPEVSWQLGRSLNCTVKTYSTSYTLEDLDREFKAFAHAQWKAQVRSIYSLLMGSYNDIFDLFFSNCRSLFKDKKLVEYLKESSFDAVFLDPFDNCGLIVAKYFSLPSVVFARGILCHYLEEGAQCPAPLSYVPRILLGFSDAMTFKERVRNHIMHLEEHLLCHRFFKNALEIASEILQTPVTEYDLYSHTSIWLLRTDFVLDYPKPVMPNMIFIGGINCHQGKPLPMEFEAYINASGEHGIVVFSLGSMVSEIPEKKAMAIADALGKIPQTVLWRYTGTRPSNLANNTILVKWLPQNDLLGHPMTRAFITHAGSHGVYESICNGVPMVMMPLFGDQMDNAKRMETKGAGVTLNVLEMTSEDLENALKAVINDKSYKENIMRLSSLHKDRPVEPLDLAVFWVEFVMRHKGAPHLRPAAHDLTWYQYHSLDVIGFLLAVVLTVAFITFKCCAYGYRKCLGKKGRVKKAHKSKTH
Briefly: 4-MU glucuronidation, UPLC-UV, dose response. The essentials: as §1

Assay [4] deals with T3, UGT1A7 (Homo sapiens, UniProt Q9HAW7).
T3 sequence (Q9HAW7 26-530): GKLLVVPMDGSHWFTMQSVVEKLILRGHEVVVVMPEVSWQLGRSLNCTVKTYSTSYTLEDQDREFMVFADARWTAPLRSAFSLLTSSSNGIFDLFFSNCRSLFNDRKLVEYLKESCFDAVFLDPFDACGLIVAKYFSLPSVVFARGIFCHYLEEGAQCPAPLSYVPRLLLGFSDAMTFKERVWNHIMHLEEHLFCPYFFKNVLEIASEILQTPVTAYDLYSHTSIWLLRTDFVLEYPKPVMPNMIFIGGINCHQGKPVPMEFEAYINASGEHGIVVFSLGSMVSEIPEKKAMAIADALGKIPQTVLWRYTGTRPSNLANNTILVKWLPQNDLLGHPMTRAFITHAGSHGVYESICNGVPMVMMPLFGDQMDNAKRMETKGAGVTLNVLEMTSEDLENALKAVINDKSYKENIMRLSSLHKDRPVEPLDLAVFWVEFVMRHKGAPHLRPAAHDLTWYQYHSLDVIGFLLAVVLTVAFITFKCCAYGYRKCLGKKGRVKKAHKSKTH
As to the kind of experiment: 4-MU glucuronidation, UPLC-UV, dose response. The method, boiled down: as §1

Assay [5] has as its target T3, UGT1A7. As to the kind of experiment: 4-MU glucuronidation, UPLC-UV, Lineweaver-Burk slope replot. The essentials: as §2
The target in assay [6] is T2, UGT1A9. Described as above. The method, boiled down:
as §2

Assay [7] deals with T4, UGT2B4 (Homo sapiens, UniProt P06133).
T4 sequence (P06133 24-528): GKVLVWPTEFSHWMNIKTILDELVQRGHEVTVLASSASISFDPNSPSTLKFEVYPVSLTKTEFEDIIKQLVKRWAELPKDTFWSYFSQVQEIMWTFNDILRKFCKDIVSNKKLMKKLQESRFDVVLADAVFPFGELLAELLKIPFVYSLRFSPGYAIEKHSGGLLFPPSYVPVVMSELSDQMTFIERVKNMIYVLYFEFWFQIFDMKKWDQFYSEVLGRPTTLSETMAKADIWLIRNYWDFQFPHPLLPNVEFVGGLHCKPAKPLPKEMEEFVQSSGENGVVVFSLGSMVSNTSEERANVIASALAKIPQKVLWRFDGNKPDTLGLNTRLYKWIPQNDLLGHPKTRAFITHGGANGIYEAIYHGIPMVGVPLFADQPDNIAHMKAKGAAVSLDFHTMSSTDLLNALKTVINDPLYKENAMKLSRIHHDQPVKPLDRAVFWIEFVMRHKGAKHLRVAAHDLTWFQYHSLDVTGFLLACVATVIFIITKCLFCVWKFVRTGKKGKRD
Briefly: 4-MU glucuronidation, UPLC-UV, dose response. The essentials:
as §1

Assay [8] addresses T4, UGT2B4. Briefly: 4-MU glucuronidation, UPLC-UV, Lineweaver-Burk slope replot. The method, boiled down: as §2
The mark [9] stands for this setting: competitive, 4-MU varied, UDPGA 5 mM, MgCl2 5 mM, Tris-HCl pH 7.4, 37 °C.
Where [10] appears, read: competitive, 4-MU 30 μM, UDPGA 5 mM, MgCl2 5 mM, Tris-HCl pH 7.4, 37 °C.

Where two headings read alike, the source gives them in different places.

Take `CCCCOCCOC(=O)c1ccccc1C(=O)OCCOCCCC` [BBOP]: the IC50 in assay [1] amounted to 35.1 µM; in assay [3] it was 28.3 µM; in assay [4] it was 18.2 µM. For the same compound, the Ki in assay [2] came to 15.5 µM; in assay [5], 23.6 µM; in assay [6], 73.7 µM.

In turn, `C=CCOC(=O)c1ccccc1C(=O)OCC=C` [DAP] returned an IC50 in assay [7] (competitive, 4-MU 1000 μM, UDPGA 5 mM, MgCl2 5 mM, Tris-HCl pH 7.4, 37 °C) of 14.3 µM. The same compound displayed an inhibitory constant (Ki) in assay [8] (setting [9]) of 6.73 µM.

`O=C(OC1CCCCC1)c1ccccc1C(=O)OC1CCCCC1` [DCHP] gave an IC50 in assay [3] (setting [10]) of 1.46 µM. This compound also returned a Ki in assay [6] (setting [9]) of 1.07 µM.

Turning to `CC(C)COC(=O)c1ccccc1C(=O)OCC(C)C` [DiBP], the IC50 in assay [7] was 5.89 µM; in assay [3], 7.03 µM. Besides, the values for the Ki in assay [6] and in assay [8] were 2.79 µM and 6.79 µM, respectively.

On to `CCCCCCOC(=O)c1ccccc1C(=O)OCCCCCC` [DHP], for which, in assay [3] (setting [10]), the IC50 was found to be 25.4 µM. Further, the Ki in assay [6] (setting [9]) was 0.58 µM.

On to `CCCCOC(=O)c1ccccc1C(=O)OCCCC` [DBP], for which the results for the IC50 in assay [7] and in assay [3] were 11.9 µM and 17.6 µM, respectively. The Ki in assay [6] stood at 22.8 µM; in assay [8], 4.93 µM.

In the case of `CCCCOC(=O)c1ccccc1C(=O)OCc1ccccc1` [BBZP], the half-maximal inhibitory concentration (IC50) in assay [1] was 53.2 µM; in assay [7] it was 13.8 µM; in assay [3] it was 5.54 µM; in assay [4], 19.5 µM. Also, the Ki in assay [2] came out at 52.3 µM; in assay [5], 12.2 µM; in assay [6], 0.84 µM; in assay [8], 7.23 µM.

Consider `CC(C)CCOC(=O)c1ccccc1C(=O)OCCC(C)C` [DiPP], for which, in assay [3], inhibition was half-maximal at 14.7 µM (IC50). In assay [6], this compound yielded a Ki of 5.61 µM.

`CCCCCOC(=O)c1ccccc1C(=O)OCCCCC` [DPP] came in with an IC50 in assay [3] of 18.5 µM. The same compound displayed a Ki in assay [6] of 1.74 µM.

Compound `COCCOC(=O)c1ccccc1C(=O)OCCOC` [DMEP] came in with an IC50 in assay [3] (setting [10]) of 18.2 µM. The compound further had a Ki in assay [6] (setting [9]) of 4.51 µM.

For the origin of these results see article PMC6331009 (Chemosphere, 2017).
